Laboratory results from ChEMBL document CHEMBL4393737, “Synthesis of quinoline derivatives as diabetic II inhibitors and molecular docking studies” (Bioorg Med Chem, 2019).

Columns and labels:
Saccharomyces cerevisiae = test: Inhibition of Saccharomyces cerevisiae alpha-glucosidase using para-nitrophenyl-alpha-D-glucopyranoside as substrate preincubated for 5 mins followed by substrate addition and measured after 5 mins relative to control; design: concentration or dose not given beside the values
How it was run: (§1)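 Baker's yeast α-glucosidase (EC 3.2.1.20) in 100 mM phosphate buffer, pH 6.8. Compounds came from 5 mg/mL DMSO stocks and were incubated with enzyme for 5 min. p-Nitrophenyl-α-D-glucopyranoside (5 mM solution) was then added and incubated for 5 min, and absorbance read at 405 nm. Blanks with buffer in place of substrate gave background; acarbose served as positive control.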

[1] = Inhibition of Saccharomyces cerevisiae alpha-glucosidase using para-nitrophenyl-alpha-D-glucopyranoside as substrate preincubated for 5 mins followed by substrate addition and measured after 5 mins; how it was run: as §1

inhibition (Saccharomyces cerevisiae) | IC50 [1] | IC50 ([1]; read-out: IC50) | Compound
< 50% | Not Active | – | O=C(N/N=C\c1ccncc1)c1ccc2ncccc2c1
– | – | 13.2 µM | O=C(N/N=C\c1ccccc1O)c1ccc2ncccc2c1
< 50% | Not Active | – | O=C(N/N=C\c1ccc([N+](=O)[O-])cc1)c1ccc2ncccc2c1
– | – | 6.2 µM | O=C(N/N=C\c1ccc(O)c(O)c1)c1ccc2ncccc2c1
– | – | 18.4 µM | COc1ccc(O)c(/C=N\NC(=O)c2ccc3ncccc3c2)c1
< 50% | Not Active | – | O=C(N/N=C\c1cccc([N+](=O)[O-])c1)c1ccc2ncccc2c1
– | – | 35.7 µM | O=C(N/N=C\c1cccs1)c1ccc2ncccc2c1
– | – | 37.6 µM | O=C(N/N=C\c1ccccc1[N+](=O)[O-])c1ccc2ncccc2c1
– | – | 23.5 µM | O=C(N/N=C\c1ccc(O)cc1)c1ccc2ncccc2c1
– | – | 48.2 µM | O=C(N/N=C\c1cccc(F)c1)c1ccc2ncccc2c1
– | – | 21.6 µM | COc1ccc(/C=N\NC(=O)c2ccc3ncccc3c2)c(O)c1
< 50% | Not Active | – | COc1ccc(/C=N\NC(=O)c2ccc3ncccc3c2)cc1
– | – | 38.4 µM | O=C(N/N=C\c1ccccn1)c1ccc2ncccc2c1
– | – | 14.4 µM | COc1ccc(/C=N\NC(=O)c2ccc3ncccc3c2)cc1O
– | – | 14.1 µM | O=C(N/N=C\c1ccc(O)cc1O)c1ccc2ncccc2c1
– | – | 12.4 µM | O=C(N/N=C\c1cc(O)ccc1O)c1ccc2ncccc2c1
– | – | 48.5 µM | O=C(N/N=C\c1cccc(O)c1)c1ccc2ncccc2c1
– | – | 9.4 µM | O=C(N/N=C\c1cccc(O)c1O)c1ccc2ncccc2c1
– | – | 7.4 µM | O=C(N/N=C\c1ccccc1F)c1ccc2ncccc2c1
< 50% | Not Active | – | COc1ccc(/C=N\NC(=O)c2ccc3ncccc3c2)cc1OC
< 50% | Not Active | – | Cc1cccc(C)c1/C=N\NC(=O)c1ccc2ncccc2c1
< 50% | Not Active | – | O=C(N/N=C\c1cccnc1)c1ccc2ncccc2c1
– | – | 28.6 µM | O=C(N/N=C\c1ccco1)c1ccc2ncccc2c1
– | – | 28.9 µM | O=C(N/N=C\c1ccc(F)cc1)c1ccc2ncccc2c1
< 50% | Not Active | – | COc1cccc(/C=N\NC(=O)c2ccc3ncccc3c2)c1
